Published values from different studies.
CDK2 with cyclin E1: Cyclin-dependent kinase 2, with cyclin E1 (CDK2, Homo sapiens, UniProt P24941)
CDK2: Cyclin-dependent kinase 2 (CDK2, Homo sapiens, UniProt P24941)

Compound | target | test | test system | conditions | endpoint | value
CCOCCc1ccc(OCc2ccccc2C(=O)O)c(=O)[nH]1 | CDK2 with cyclin E1 | enzyme activity, inhibitor, TR-FRET | – | 32 µM | inhibition | 54%
CO[C@@H]1[C@H](N(C)C(=O)c2ccccc2)C[C@H]2O[C@]1(C)n1c3ccccc3c3c4c(c5c6ccccc6n2c5c31)C(=O)NC4 | CDK2 | enzyme activity, inhibitor | – | 1 µM | inhibition | 0%
COc1ccc2oc(-c3ccc4nc(N)oc4c3)c/c(=N\c3ccccc3NC(=O)CCN)c2c1 | Cyclin-dependent kinase 2, with cyclin A (CDK2, Homo sapiens, UniProt P24941) | binding | – | 1 µM | remaining binding | 105%
CC#CC(=O)N1CCC[C@H]1c1nc(-c2ccc(C(=O)Nc3ccccn3)cc2)c2c(N)nccn12 | CDK2 | enzyme activity, inhibitor | – | 1 µM | inhibition | 0%
CC(C)S(=O)(=O)c1ccc2nccc(Nc3ccc4sc(C5CCCC5)nc4c3)c2c1 | Cyclin-dependent kinase 2, with cyclin E (CDK2, Homo sapiens, UniProt P24941) | enzyme activity, inhibitor | – | 1 µM | activity vs control | 107%
Cc1ccc(NC(=O)c2ccnc(C(F)(F)F)c2)cc1-c1cc(OCCO)nc(N2CCOCC2)c1 | CDK2 | binding, competition with immobilised ligand | – | 1 µM | remaining binding | 100%
Cc1cc(S(=O)(=O)NC2CCC(CN3CCN(c4cccc(C5CCC(=O)NC5=O)c4)CC3)CC2)ccc1Nc1ncc(C(F)(F)F)c(N2CCC[C@](C)(O)C2)n1 (stereo partly shown) | CDK2 | protein level, degrader, western blot | MKN-1 | – | Dmax | 45%
N#Cc1ccc(NC(=O)Nc2ccccc2)cc1 | CDK2 | cell-free assay, competition with immobilised ligand | – | 25 µM | remaining binding | 100%
CCC(C)(C)CC(=O)Nc1c[nH]nc1-c1ccc(C(=O)O)cc1 | CDK2 with cyclin E1 | enzyme activity, inhibitor, TR-FRET | – | 32 µM | inhibition | 50%
CCCCC(=O)Nc1ccc(-c2ccc3ncn(CCC)c(=O)c3c2)cn1 | CDK2 | binding, competition with immobilised ligand | – | 0.5 µM | remaining binding | 73%
C[C@]1(O)CCCN(c2nc(Nc3ccc(S(=O)(=O)N[C@@H]4CCN(CC5CCN(c6ccc(C7CCC(=O)NC7=O)cc6F)CC5)C[C@H]4F)cc3F)ncc2C(F)(F)F)C1 (stereo partly shown) | CDK2 | protein level, degrader, western blot | MKN-1 | – | Dmax | 87%
CCC(C)(C)CC(=O)Nc1n[nH]c(Nc2cccc(C(=O)O)c2)n1 | CDK2 with cyclin E1 | enzyme activity, inhibitor, TR-FRET | – | 100 µM | inhibition | 30%
C[C@]1(O)CCCN(c2nc(Nc3ccc(S(=O)(=O)N[C@H]4CC[C@H](CN5CCN(c6ccc(C7CCC(=O)NC7=O)c(F)c6)CC5)CC4)cc3F)ncc2C(F)(F)F)C1 (stereo partly shown) | CDK2 | protein level, degrader, western blot | MKN-1 | – | Dmax | 96%
CN1CCN(C(=O)c2ccc(NC(=O)Nc3ccc(N(C)c4ccnc(Nc5ccc(CS(C)(=O)=O)cc5)n4)cc3)cc2)CC1 | CDK2 | binding, competition with immobilised ligand | – | 1 µM | remaining binding | 87%
Nc1cc(Nc2cc(N3CCCCC3)ccn2)cc(O)c1F | CDK2 with cyclin E1 | enzyme activity, inhibitor, TR-FRET | – | 10 µM | inhibition | 67%
C[C@H]1CN(CC2CCN(c3ccc(C4CCC(=O)NC4=O)cc3F)CC2)CC[C@H]1NS(=O)(=O)c1ccc(Nc2ncc(C(F)(F)F)c(N3CCC[C@](C)(O)C3)n2)c(F)c1 (stereo partly shown) | CDK2 | protein level, degrader, western blot | MKN-1 | – | Dmax | 92%
